# Experimental data published in ChEMBL document CHEMBL1926569, “Novel (E)-1-(4-methyl-2-(alkylamino)thiazol-5-yl)-3-arylprop-2-en-1-ones as potent antimicrobial agents” (2011).
# How the values were obtained:
# [1] = system: Penicillium ochrochloron; experiment: Ratio of ketoconazole to compound for Penicillium ochrochloron ATCC 9112; type: functional
# [2] = system: Enterococcus faecalis; experiment: Antibacterial activity against Enterococcus faecalis isolated from human incubated for 24 hrs followed by serial sub-cultivation for 24 hrs by microdilution; type: functional
# Method in brief: (§1)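 MBC: after the 24 h LB broth microdilution (1.0 × 10⁴ CFU per well, 160 rpm), wells were serially sub-cultured into fresh broth plates and incubated a further 24 h. MBC is the lowest concentration with no visible growth, taken as 99.5% killing of the original inoculum. Duplicate, repeated three times.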
# [3] = system: Candida albicans; experiment: Ratio of bifonazole to compound for Candida albicans isolated from human; type: functional
# [4] = system: Escherichia coli; experiment: Antibacterial activity against Escherichia coli ATCC 35210 after 24 hrs by microdilution method; type: functional; details: ATCC 35210, 24 h
# Method in brief: (§2)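 Broth microdilution in 96-well plates. Bacterial suspensions were adjusted in sterile saline to 1.0 × 10⁵ CFU/ml, prepared daily and kept at 4 °C. Compound was added to LB broth with 1.0 × 10⁴ CFU per well and shaken at 160 rpm for 24 h at […] (so in the source). MIC is the lowest concentration with no visible growth under a binocular microscope. OD655 was also read. Duplicate, repeated three times.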
# [5] = system: Talaromyces funiculosus; experiment: Antifungal activity against Penicillium funiculosum ATCC 36839 incubated for 72 hrs followed by serial sub-cultivation for 72 hrs by serial dilution technique; type: functional; details: ATCC 36839, 72 h
# Method in brief: (§3)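 MFC: material from 72 h malt broth microdilution wells was serially sub-cultured into fresh broth plates and incubated a further 72 h at 28 °C. Fungicidal concentration is taken from growth after sub-culture. Duplicate, repeated three times.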
# [6] = system: Talaromyces funiculosus; experiment: Antifungal activity against Penicillium funiculosum ATCC 36839 after 72 hrs by serial dilution technique; type: functional; details: ATCC 36839, 72 h
# Method in brief: (§4)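 Modified microdilution in 96-well plates. Fungi were kept on malt agar at 4 °C. Spores were washed off in sterile 0.85% saline with 0.1% Tween 80. Compounds were dissolved at 1 mg/ml in 5% DMSO with 0.1% Tween 80 and added to malt broth with inoculum. Plates were shaken at 160 rpm for 72 h at 28 °C. Duplicate, repeated three times.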
# [7] = system: Aspergillus fumigatus; experiment: Antifungal activity against Aspergillus fumigatus isolated from human incubated for 72 hrs followed by serial sub-cultivation for 72 hrs by serial dilution technique; type: functional; method in brief: as §3
# [8] = system: Aspergillus flavus; experiment: Antifungal activity against Aspergillus flavus ATCC 9643 incubated for 72 hrs followed by serial sub-cultivation for 72 hrs by serial dilution technique; type: functional; details: ATCC 9643, 72 h; method in brief: as §3
# [9] = system: Aspergillus ochraceus; experiment: Antifungal activity against Aspergillus ochraceus ATCC 12066 after 72 hrs by serial dilution technique; type: functional; details: ATCC 12066, 72 h; method in brief: as §4
# [10] = system: Trichoderma viride; experiment: Ratio of bifonazole to compound for Trichoderma viride IAM 5061; type: functional
# [11] = system: Bacillus cereus; experiment: Antibacterial activity against clinical isolate of Bacillus cereus incubated for 24 hrs followed by serial sub-cultivation for 24 hrs by microdilution; type: functional; method in brief: as §1
# [12] = system: Listeria monocytogenes; experiment: Antibacterial activity against Listeria monocytogenes NCTC 7973 incubated for 24 hrs followed by serial sub-cultivation for 24 hrs by microdilution; type: functional; details: NCTC 7973, 24 h; method in brief: as §1
# [13] = system: Trichoderma viride; experiment: Antifungal activity against Trichoderma viride IAM 5061 incubated for 72 hrs followed by serial sub-cultivation for 72 hrs by serial dilution technique; type: functional; details: IAM 5061, 72 h; method in brief: as §3
# [14] = system: Aspergillus fumigatus; experiment: Ratio of ketoconazole to compound for Aspergillus fumigatus isolated from human; type: functional
# [15] = system: Enterococcus faecalis; experiment: Antibacterial activity against Enterococcus faecalis isolated from human after 24 hrs by microdilution method; type: functional; method in brief: as §2
# [16] = system: Aspergillus ochraceus; experiment: Ratio of ketoconazole to compound for Aspergillus ochraceus ATCC 12066; type: functional
# [17] = system: Penicillium ochrochloron; experiment: Ratio of bifonazole to compound for Penicillium ochrochloron ATCC 9112; type: functional
# [18] = system: Candida albicans; experiment: Ratio of ketoconazole to compound for Candida albicans isolated from human; type: functional
# [19] = system: Candida albicans; experiment: Antifungal activity against Candida albicans isolated from human after 72 hrs by serial dilution technique; type: functional; method in brief: as §4
# [20] = system: Aspergillus ochraceus; experiment: Ratio of bifonazole to compound for Aspergillus ochraceus ATCC 12066; type: functional
# [21] = system: Bacillus cereus; experiment: Antibacterial activity against clinical isolate of Bacillus cereus after 24 hrs by microdilution method; type: functional; method in brief: as §2
# [22] = system: Micrococcus flavus; experiment: Antibacterial activity against Micrococcus flavus ATCC 10240 after 24 hrs by microdilution method; type: functional; details: ATCC 10240, 24 h; method in brief: as §2
# [23] = system: Aspergillus niger; experiment: Antifungal activity against Aspergillus niger ATCC 6275 after 72 hrs by serial dilution technique; type: functional; details: ATCC 6275, 72 h; method in brief: as §4
# [24] = system: Trichoderma viride; experiment: Antifungal activity against Trichoderma viride IAM 5061 after 72 hrs by serial dilution technique; type: functional; details: IAM 5061, 72 h; method in brief: as §4
# [25] = system: Staphylococcus aureus; experiment: Antibacterial activity against Staphylococcus aureus ATCC 6538 incubated for 24 hrs followed by serial sub-cultivation for 24 hrs by microdilution method; type: functional; details: ATCC 6538, 24 h; method in brief: as §1
# [26] = system: Talaromyces funiculosus; experiment: Ratio of bifonazole to compound for Penicillium funiculosum ATCC 36839; type: functional
# [27] = system: Pseudomonas aeruginosa; experiment: Antibacterial activity against Pseudomonas aeruginosa ATCC 27853 incubated for 24 hrs followed by serial sub-cultivation for 24 hrs by microdilution; type: functional; details: ATCC 27853, 24 h; method in brief: as §1
# [28] = system: Staphylococcus aureus; experiment: Antibacterial activity against Staphylococcus aureus ATCC 6538 after 24 hrs by microdilution method; type: functional; details: ATCC 6538, 24 h; method in brief: as §2
# [29] = system: Listeria monocytogenes; experiment: Antibacterial activity against Listeria monocytogenes NCTC 7973 after 24 hrs by microdilution method; type: functional; details: NCTC 7973, 24 h; method in brief: as §2
# [30] = system: Salmonella typhimurium; experiment: Antibacterial activity against Salmonella Typhimurium ATCC 13311 after 24 hrs by microdilution method; type: functional, Salmonella enterica subsp. enterica serovar Typhimurium; details: Salmonella enterica, ATCC 13311, 24 h; method in brief: as §2
# [31] = system: Candida albicans; experiment: Antifungal activity against Candida albicans isolated from human incubated for 72 hrs followed by serial sub-cultivation for 72 hrs by serial dilution technique; type: functional; method in brief: as §3
# [32] = system: Aspergillus niger; experiment: Ratio of bifonazole to compound for Aspergillus niger ATCC 6275; type: functional
# [33] = system: Pseudomonas aeruginosa; experiment: Ratio of ampicillin MIC to compound MIC for Pseudomonas aeruginosa ATCC 27853; type: functional
# [34] = system: Aspergillus niger; experiment: Antifungal activity against Aspergillus niger ATCC 6275 incubated for 72 hrs followed by serial sub-cultivation for 72 hrs by serial dilution technique; type: functional; details: ATCC 6275, 72 h; method in brief: as §3
# [35] = system: Salmonella typhimurium; experiment: Antibacterial activity against Salmonella Typhimurium ATCC 13311 incubated for 24 hrs followed by serial sub-cultivation for 24 hrs by microdilution; type: functional, Salmonella enterica subsp. enterica serovar Typhimurium; details: Salmonella enterica, ATCC 13311, 24 h; method in brief: as §1
# [36] = system: Penicillium ochrochloron; experiment: Antifungal activity against Penicillium ochrochloron ATCC 9112 after 72 hrs by serial dilution technique; type: functional; details: ATCC 9112, 72 h; method in brief: as §4
# [37] = system: Escherichia coli; experiment: Antibacterial activity against Escherichia coli ATCC 35210 incubated for 24 hrs followed by serial sub-cultivation for 24 hrs by microdilution; type: functional; details: ATCC 35210, 24 h; method in brief: as §1
# [38] = system: Pseudomonas aeruginosa; experiment: Antibacterial activity against Pseudomonas aeruginosa ATCC 27853 after 24 hrs by microdilution method; type: functional; details: ATCC 27853, 24 h; method in brief: as §2
# [39] = system: Penicillium ochrochloron; experiment: Antifungal activity against Penicillium ochrochloron ATCC 9112 incubated for 72 hrs followed by serial sub-cultivation for 72 hrs by serial dilution technique; type: functional; details: ATCC 9112, 72 h; method in brief: as §3
# [40] = system: Aspergillus ochraceus; experiment: Antifungal activity against Aspergillus ochraceus ATCC 12066 incubated for 72 hrs followed by serial sub-cultivation for 72 hrs by serial dilution technique; type: functional; details: ATCC 12066, 72 h; method in brief: as §3
# [41] = system: Micrococcus flavus; experiment: Antibacterial activity against Micrococcus flavus ATCC 10240 incubated for 24 hrs followed by serial sub-cultivation for 24 hrs by microdilution; type: functional; details: ATCC 10240, 24 h; method in brief: as §1
# [42] = system: Aspergillus flavus; experiment: Antifungal activity against Aspergillus flavus ATCC 9643 after 72 hrs by serial dilution technique; type: functional; details: ATCC 9643, 72 h; method in brief: as §4
# [43] = system: Aspergillus ochraceus; experiment: Antifungal activity against Aspergillus ochraceus after 72 hrs by serial dilution technique
smiles,measurement,setting,value
CCNc1nc(C)c(C(=O)/C=C/c2cccc(F)c2)s1,Ratio,[1],10
same,MBC,[2],68.9 µM
same,Ratio,[3],10
same,MIC,[4],68.9 µM
same,MFC,[5],68.9 µM
same,MIC,[6],34.5 µM
same,MFC,[7],68.9 µM
same,MFC,[8],86.2 µM
same,MIC,[9],68.9 µM
same,Ratio,[10],10
same,MBC,[11],68.9 µM
same,MBC,[12],86.2 µM
same,MFC,[13],68.9 µM
same,Ratio,[14],10
same,MIC,[15],51.7 µM
same,Ratio,[16],10
same,Ratio,[17],10
same,Ratio,[18],10
same,MIC,[19],34.5 µM
same,Ratio,[20],10
same,MIC,[21],51.7 µM
same,MIC,[22],34.5 µM
same,MIC,[23],34.5 µM
same,MIC,[24],34.5 µM
same,MBC,[25],103 µM
same,Ratio,[26],10
same,MBC,[27],68.9 µM
same,MIC,[28],68.9 µM
same,MIC,[29],86.2 µM
same,MIC,[30],51.7 µM
same,MFC,[31],68.9 µM
same,Ratio,[32],10
same,Ratio,[33],10
same,MFC,[34],68.9 µM
same,MBC,[35],51.7 µM
same,MIC,[36],34.5 µM
same,MBC,[37],86.2 µM
same,MIC,[38],68.9 µM
same,MFC,[39],68.9 µM
same,MFC,[40],86.2 µM
same,MBC,[41],86.2 µM
same,MIC,[42],68.9 µM
same,MIC,[43],34.5 µM
CNc1nc(C)c(C(=O)/C=C/c2cccc(Cl)c2Cl)s1,Ratio,[1],10
same,MBC,[2],76.5 µM
same,Ratio,[3],10
same,MIC,[4],45.9 µM
same,MFC,[5],61.2 µM
same,MIC,[6],30.6 µM
same,MFC,[7],61.2 µM
same,MFC,[8],76.5 µM
same,MIC,[9],30.6 µM
same,Ratio,[10],10
same,MBC,[11],61.2 µM
same,MBC,[12],91.7 µM
same,MFC,[13],61.2 µM
same,Ratio,[14],10
same,MIC,[15],76.5 µM
same,Ratio,[16],10
same,Ratio,[17],10
same,Ratio,[18],10
same,MIC,[19],45.9 µM
same,Ratio,[20],10
same,MIC,[21],45.9 µM
same,MIC,[22],30.6 µM
same,MIC,[23],30.6 µM
same,MIC,[24],30.6 µM
same,MBC,[25],91.7 µM
same,Ratio,[26],10
same,MBC,[27],91.7 µM
same,MIC,[28],61.2 µM
same,MIC,[29],91.7 µM
same,MIC,[30],61.2 µM
same,MFC,[31],61.2 µM
same,Ratio,[32],10
same,Ratio,[33],10
same,MFC,[34],61.2 µM
same,MBC,[35],76.5 µM
same,MIC,[36],30.6 µM
same,MBC,[37],61.2 µM
same,MIC,[38],61.2 µM
same,MFC,[39],61.2 µM
same,MFC,[40],61.2 µM
same,MBC,[41],91.7 µM
same,MIC,[42],30.6 µM
same,MIC,[43],30.6 µM
